From ChEMBL document CHEMBL1129982, “Structure-activity relationships in a series of orally active gamma-hydroxy butenolide endothelin antagonists” (J Med Chem, 1997)
Each block holds one molecule with its values, some of them ahead of it.

Columns and labels:
Endothelin-1 receptor = target: T1, Endothelin-1 receptor (Homo sapiens, UniProt P25101); experiment: Binding affinity against human cloned endothelin A receptor expressed in LTK-cells; type: cell-based
T1 sequence (P25101 whole entry): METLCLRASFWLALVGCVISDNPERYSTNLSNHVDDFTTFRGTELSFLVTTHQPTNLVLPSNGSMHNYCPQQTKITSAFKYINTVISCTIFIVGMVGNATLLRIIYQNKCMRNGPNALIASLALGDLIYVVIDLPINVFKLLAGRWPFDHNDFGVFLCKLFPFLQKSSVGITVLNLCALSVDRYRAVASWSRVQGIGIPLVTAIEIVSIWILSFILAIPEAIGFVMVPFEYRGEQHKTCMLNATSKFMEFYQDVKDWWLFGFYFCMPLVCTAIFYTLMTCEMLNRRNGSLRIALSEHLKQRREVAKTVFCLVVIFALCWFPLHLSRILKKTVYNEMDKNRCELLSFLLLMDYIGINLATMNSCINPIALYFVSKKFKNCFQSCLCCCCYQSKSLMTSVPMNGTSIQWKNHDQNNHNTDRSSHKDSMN
Summary of the method: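 Radioligand binding to cloned human ETA (Ltk⁻ cells) and ETB (CHO-K1 cells) receptors. Selectivity expressed as ETB IC50/ETA IC50.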

[1] = target: T2, Endothelin receptor type B (Homo sapiens, UniProt P24530); experiment: Binding affinity against human cloned Endothelin B receptor expressed in CHO-K1 cells; type: cell-based
T2 sequence (P24530 whole entry): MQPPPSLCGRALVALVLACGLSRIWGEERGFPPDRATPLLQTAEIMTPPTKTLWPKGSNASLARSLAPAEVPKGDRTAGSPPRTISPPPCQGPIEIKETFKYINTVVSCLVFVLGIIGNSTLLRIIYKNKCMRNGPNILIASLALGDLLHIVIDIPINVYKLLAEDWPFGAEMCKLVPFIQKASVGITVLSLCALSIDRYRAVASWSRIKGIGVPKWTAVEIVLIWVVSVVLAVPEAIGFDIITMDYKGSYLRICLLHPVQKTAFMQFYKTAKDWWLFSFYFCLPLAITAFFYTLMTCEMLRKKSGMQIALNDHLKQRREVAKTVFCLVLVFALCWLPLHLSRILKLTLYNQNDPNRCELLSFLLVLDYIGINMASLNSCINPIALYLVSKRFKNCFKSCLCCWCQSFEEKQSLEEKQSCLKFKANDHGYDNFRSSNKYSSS
Summary of the method: (§1)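 Radioligand binding to cloned human ETA (Ltk⁻ cells) and ETB (CHO-K1 cells) receptors. […] Selectivity expressed as ETB IC50/ETA IC50.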

[2] = target: Endothelin receptor, ET-A/ET-B (Homo sapiens) (UniProt P24530+P25101); experiment: Selectivity of compound on ET B with respect to ET A receptor; type: protein assay; summary of the method: as §1
Rattus norvegicus = experiment: In vivo effect at 10 mg/kg on MABP in anesthetized ganglionic-blocked rats versus ET-1 (0.3 nmol/kg, iv) baseline; type: functional
Summary of the method: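 Rats dosed orally by gavage at 10 mg/kg. Ganglionic blockade with mecamylamine given 15 min later (baseline MABP 80–90 mmHg). ET-1 challenge (0.3 nmol/kg iv) 15 min after that. Reduction of the peak pressor response, about 5 min post ET-1, scored against vehicle-treated controls.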

[3] = target: T2, Endothelin receptor type B; experiment: Inhibition of Endothelin B receptor mediated (ET-3) release of arachidonic acid from human cloned receptors expressed in CHO-K1 cells; type: cell-based
Summary of the method: (§2)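 Arachidonic acid release assay. ETA: rabbit renal artery vascular smooth muscle cells stimulated with ET-1. ETB: recombinant human receptors in CHO-K1 cells stimulated with ET-3.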

[4] = target: T2, Endothelin receptor type B; experiment: Inhibition of Endothelin B receptor mediated (ET-3) release of arachidonic acid from human cloned receptors / CHO-K1 cells; In active; type: cell-based; summary of the method: as §2
[5] = Mean of apparent terminal phase elimination half-life in oral (5 mg/kg) fasted dogs; type: ADME, organism-based, Canis lupus familiaris; settings: dog, in vivo
Summary of the method: (§3)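 Three-way crossover in four male beagles: single 2.5 mg/kg iv dose (fed) or 5 mg/kg oral capsule, fed or fasted. Serial heparinized plasma taken up to 24 h. Drug isolated by reverse-phase SPE, quantified by C18 HPLC with fluorescence (ex 312, em 430 nm), LOQ 10 ng/mL. Noncompartmental analysis. […] AUC by trapezoidal rule extrapolated to infinity. F from dose-normalized po/iv AUC ratio.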

[6] = Mean of apparent terminal phase elimination half-life in oral (5 mg/kg) fed dogs; type: ADME, organism-based, Canis lupus familiaris; settings: dog, in vivo; summary of the method: as §3
[7] = Area under the concentration-time curve from time zero to infinity in oral (5 mg/kg) fed dogs; type: ADME, organism-based, Canis lupus familiaris; settings: dog, in vivo; summary of the method: as §3
[8] = Absolute oral bioavailability in oral (5 mg/kg) fed dogs; type: ADME, organism-based, Canis lupus familiaris; settings: dog, in vivo; summary of the method: as §3
[9] = Mean of apparent terminal phase elimination half-life after intravenous administration of 2.5 mg/kg in dogs; type: ADME, organism-based, Canis lupus familiaris; set-up: dose 2.5 mg/kg, route intravenous; settings: dog, in vivo
Summary of the method: (§4)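 Four male beagle dogs, fed, single 2.5 mg/kg iv dose within a three-way crossover. Serial heparinized plasma sampled to 24 h. Drug recovered by reverse-phase solid-phase extraction and measured by HPLC with fluorescence detection (ex 312, em 430 nm); LOQ 10 ng/mL.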

[10] = Maximum observed concentration in oral (5 mg/kg) fed dogs; type: ADME, organism-based, Canis lupus familiaris; set-up: dose 5 mg/kg, route oral; settings: dog, in vivo; summary of the method: as §3
[11] = Maximum observed concentration in oral (5 mg/kg) fasted dogs; type: ADME, organism-based, Canis lupus familiaris; set-up: dose 5 mg/kg, route oral; settings: dog, in vivo; summary of the method: as §3
[12] = Time to reach maximum observed concentration in oral (5 mg/kg) fasted dogs; type: ADME, organism-based, Canis lupus familiaris; settings: dog, in vivo; summary of the method: as §3
[13] = Area under the concentration-time curve from time zero to infinity after intravenous administration of 2.5 mg/kg in dogs; type: ADME, organism-based, Canis lupus familiaris; set-up: dose 2.5 mg/kg, route intravenous; settings: dog, in vivo; summary of the method: as §4
[14] = Absolute oral bioavailability in oral (5 mg/kg) fasted dogs; type: ADME, organism-based, Canis lupus familiaris; settings: dog, in vivo; summary of the method: as §3
[15] = Time to reach maximum observed concentration in oral (5 mg/kg) fed dogs; type: ADME, organism-based, Canis lupus familiaris; settings: dog, in vivo; summary of the method: as §3
[16] = Area under the concentration-time curve from time zero to infinity in oral (5 mg/kg) fasted dogs; type: ADME, organism-based, Canis lupus familiaris; settings: dog, in vivo; summary of the method: as §3

SMILES: COc1ccc(C(=O)/C(Cc2ccccc2)=C(\C(=O)[O-])c2ccc3c(c2)OCO3)cc1.C[N+](C)(C)CCO
Pressure response (Rattus norvegicus): 80% | IC50 [3]: 22 µM

SMILES: O=C1OC(O)(c2ccc(Cl)cc2)C(Cc2ccccc2)=C1c1ccc2c(c1)OCO2 (stereo unspecified)
IC50 [4]: Not Active | IC50 [1]: 27 µM

SMILES: COc1ccc(C(=O)/C(Cc2ccccc2)=C(\C(=O)[O-])c2cc(OC)c3c(c2)OCO3)cc1.[Na+]
Pressor response (Rattus norvegicus): 76% | IC50 [3]: 15.7 µM

SMILES: COc1ccc(C(=O)/C(Cc2cc(OC)c(OC)c(OC)c2)=C(\C(=O)[O-])c2ccc3c(c2)OCO3)cc1C.[Na+]
Pressor response (Rattus norvegicus): 53% | IC50 [3]: 1.9 µM

Other lines, results leading:

IC50 (Endothelin-1 receptor): 0.00012 µM | IC50 [1]: 0.445 µM | Selectivity [2]: 3700
SMILES: CCOc1cc(CC2=C(c3ccc4c(c3)OCO4)C(=O)OC2(O)c2ccc(OC)cc2)cc(OCC)c1OCC (stereo unspecified)

IC50 (Endothelin-1 receptor): 0.0005 µM | IC50 [1]: 0.26 µM | Selectivity [2]: 520
SMILES: COc1ccc(C2(O)OC(=O)C(c3cc(OC)c4c(c3)OCO4)=C2Cc2cc(OC)c(OC)c(OC)c2)cc1 (stereo unspecified)

half-life [5]: 1.2 h | half-life [6]: 1.9 h | AUC(0-inf) [7]: 0.59 µg·h/mL | bioavailability [8]: 20% | half-life [9]: 0.62 h | Cmax [10]: 0.48 µg/mL | Cmax [11]: 1.52 µg/mL | Tmax [12]: 0.69 h | AUC(0-inf) [13]: 1.5 µg·h/mL | bioavailability [14]: 67% | Tmax [15]: 2.5 h | AUC(0-inf) [16]: 2 µg·h/mL
SMILES: COc1ccc(C2(O)OC(=O)C(c3ccc4c(c3)OCO4)=C2Cc2cc(OC)c(OC)c(OC)c2)cc1 (stereo unspecified) [PD-156707]
